Screening results (PubChem BioAssay)
Rows were chosen to be rich in hits. Some 6.4% of all compounds tested hit in one or more screens of this group.
HIV Rev-RRE inh: HIV-1 Rev-RRE binding inhibitors, primary screen, biochemical, FRET, protein-RNA interaction; inhibition, % at 8 µM; P05866; AID 704, 2007; Rev peptide-RRE RNA binding; 0.79% of 97,000 active;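 active = inhibition above the screen-wide mean plus 3 SD, cut at about 35% in these data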;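 note: 0% = median DMSO wells and 100% = median Neomycin B control wells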
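Assay system: Rev peptide and RRE RNA, both fluorescently labelled; times: 5 min preincubation and 15 min binding, 25 °C; detection: FRET, ex 480 nm, em 540 and 671 nm; read-out basis: % inhibition from 671/540 nm acceptor-to-donor ratio, scaled between controls; benchmarks: DMSO low control, neomycin B high control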
Plk1 PBD FP: Plk1 polo box domain binding inhibitors, primary screen, biochemical, fluorescence polarization | Plk1 PBD phosphopeptide binding | inhibition, %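 (tested at about 20 µM)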 | 0.13% of 97,000 active | AID 693, 2007; in the data active = inhibition above about 34%, passing the limit was not always enough
EphB4 antag: EphB4-ephrin-B2 interaction antagonists, primary screen, biochemical, TNYL-RAW peptide probe, fluorescence polarization; EphB4 LBD / TNYL-RAW-Alexa532 peptide; inhibition, % at 7 µM; 0.15% of 97,000 active;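 active = inhibition above the screen-wide mean inhibition plus 3 SD, cut at about 15% in these data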;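 note: 0% = DMSO wells and 100% = excess unlabeled TNYL-RAW peptide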
PostGolgi ctrl: growth inhibition of yeast control strain, primary screen, counter-screen for post-Golgi transport modulator project | efflux-deficient yeast background strain, growth absorbance A615, 16 h | inhibition, % at 10 µM | 5% of 98,000 active
PLK1 kinase inh: human PLK1 kinase inhibitors, primary screen, biochemical, TR-FRET. Serine/threonine-protein kinase PLK1 (Homo sapiens), P53350. recombinant PLK1 kinase, TR-FRET peptide phosphorylation. inhibition, % at 10 µM. 0.53% of 97,000 active. AID 619, 2007;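 active = inhibition of 50% or more in the single-concentration screen; inactive = inhibition below 50%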;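 note: 0% = DMSO max control and 100% = H-89 dihydrochloride min control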
PostGolgi yeast: phenotypic screen on post-Golgi transport, primary screen; post-Golgi transport phenotypic cell assay; inhibition, % at 10 µM; 0.9% of 98,000 active; AID 739, 2007;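 note: yeast cells grown in 1536-well plates; yeast grown about 18 h at 30C before absorbance read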
An asterisk follows results filed as active; [ ] = remark or other dose. Cut-off read from the data, not from the text of the source, unless noted: active = inhibition above about 30%; inactive = the rest.

Results for CN(C)c1ccc(/C=C2\SC(=S)N(Nc3ncc(C(F)(F)F)cc3Cl)C2=O)cc1 ?
HIV Rev-RRE inh: 138*[fluorescence artefact?]; Plk1 PBD FP: -32; EphB4 antag: -4; PostGolgi ctrl: 12; PLK1 kinase inh: -75; PostGolgi yeast: 11

Results for CC(C)(C)C(=O)Cn1c(=N)n(Cc2ccccc2Cl)c2ccccc21 ?
HIV Rev-RRE inh: -2; Plk1 PBD FP: -11; EphB4 antag: 3; PostGolgi ctrl: 15; PLK1 kinase inh: -3; PostGolgi yeast: 3

How did COCCNC(=O)COc1cccc(Oc2ccccc2)c1 do in these assays?
HIV Rev-RRE inh: 3; Plk1 PBD FP: 10; EphB4 antag: -6; PostGolgi ctrl: 31*; PLK1 kinase inh: 2; PostGolgi yeast: 12

How did COc1ccc(S(=O)(=O)N2CCC(C(=O)NCCc3ccc4c(c3)OCO4)CC2)cc1 do in these assays?
HIV Rev-RRE inh: 1; Plk1 PBD FP: 7; EphB4 antag: 4; PostGolgi ctrl: 39*; PLK1 kinase inh: -9; PostGolgi yeast: 1

How did Cc1ccc(-c2nc(SCC(N)=O)c(C#N)c3c2CCCC3)cc1 do in these assays?
HIV Rev-RRE inh: 8; Plk1 PBD FP: 17; EphB4 antag: 1; PostGolgi ctrl: 44*; PLK1 kinase inh: -13; PostGolgi yeast: 7

What do the screens show for `COCCNS(=O)(=O)c1ccccc1`?
HIV Rev-RRE inh: 5; Plk1 PBD FP: 1; EphB4 antag: -3; PostGolgi ctrl: -4; PLK1 kinase inh: -3; PostGolgi yeast: -9

How did O=C1c2cccc3c(N4CCCCC4)ccc(c23)C(=O)N1c1ccccn1 do in these assays?
HIV Rev-RRE inh: 126*[fluorescence artefact?]; Plk1 PBD FP: -134; EphB4 antag: 6; PostGolgi ctrl: 18; PLK1 kinase inh: -29; PostGolgi yeast: -2

How did CCSc1cc(C2C(C(=O)OC)=C(C)NC3=C2C(=O)CCC3)c(C)o1 (centres undefined) do in these assays?
HIV Rev-RRE inh: -1; Plk1 PBD FP: -3; EphB4 antag: 0; PostGolgi ctrl: -9; PLK1 kinase inh: -14; PostGolgi yeast: -5

What do the screens show for `Cc1ccc2nc(/C(C#N)=C\c3cc(C)n(-c4cccc([N+](=O)[O-])c4)c3C)[nH]c2c1`?
HIV Rev-RRE inh: 12; Plk1 PBD FP: -5; EphB4 antag: 4; PostGolgi ctrl: 25; PLK1 kinase inh: -35; PostGolgi yeast: 28

What do the screens show for `CC(=O)OCc1c(C(F)(F)F)nn(C)c1Sc1ccccc1`?
HIV Rev-RRE inh: 10; Plk1 PBD FP: -3; EphB4 antag: 7; PostGolgi ctrl: 23; PLK1 kinase inh: -9; PostGolgi yeast: -3

How did N/C(Cc1ccc(Cl)cc1)=N\OC(=O)c1ccccc1 do in these assays?
HIV Rev-RRE inh: 6; Plk1 PBD FP: -16; EphB4 antag: 6; PostGolgi ctrl: 45*; PLK1 kinase inh: -15; PostGolgi yeast: -1

How did COc1ccc(N2CCN(C(=O)c3ccc(CS(=O)(=O)c4ccc(OC)cc4)o3)CC2)cc1 do in these assays?
HIV Rev-RRE inh: -2; Plk1 PBD FP: -3; EphB4 antag: 1; PostGolgi ctrl: 4; PLK1 kinase inh: -9; PostGolgi yeast: 0

Results for COCCn1c(=O)[nH]c2cc(C(=O)NCCN3CCN(c4ccc(OC)cc4)CC3)ccc2c1=O ?
HIV Rev-RRE inh: 3; Plk1 PBD FP: -2; EphB4 antag: -7; PostGolgi ctrl: 4; PLK1 kinase inh: -22; PostGolgi yeast: -2

What do the screens show for `Cc1ccc(C2(C)NC(=O)N(CC(=O)Nc3cc(C)on3)C2=O)cc1` (centres undefined)?
HIV Rev-RRE inh: 0; Plk1 PBD FP: 29; EphB4 antag: -7; PostGolgi ctrl: 31*; PLK1 kinase inh: -4; PostGolgi yeast: -1

What do the screens show for `COC(=O)/C(=C/c1c[nH]c2ccccc12)[N+](=O)[O-]`?
HIV Rev-RRE inh: 10; Plk1 PBD FP: 7; EphB4 antag: -5; PostGolgi ctrl: -5; PLK1 kinase inh: -11; PostGolgi yeast: -2

How did Cc1ccc(S(=O)(=O)N2CCCN(c3nc4cc(C)ccc4cc3C#N)CC2)cc1 do in these assays?
HIV Rev-RRE inh: 37*; Plk1 PBD FP: -23; EphB4 antag: 6; PLK1 kinase inh: -10
